Published values pooled from the literature.
Protocols differ between the studies behind these lines.
Organism: Enterococcus faecalis
Read-out: microbial growth

CC(C)Oc1c(NC(=O)c2ccc(NC(=O)[C@H](CC(N)=O)NC(=O)c3ccc(NC(=O)c4ccc(C#N)cn4)cc3)cc2)ccc(C(=O)Nc2ccc(C(=O)O)cc2)c1O  MIC (ATCC29212): 0.125 µg/mL
Cc1ccc(C)n1-c1ccc(-c2nnc(-c3ccccc3[N+](=O)[O-])[nH]2)cc1  MIC (broth dilution; ATCC14506; 18 h): 31.2 µg/mL
C/C(=C\c1ccc(O)cc1)C(=O)Nc1ccc(C(=O)N[C@@H](CC(N)=O)C(=O)Nc2ccc(C(=O)Nc3ccc(C(=O)Nc4ccc(C(=O)O)cc4)c(O)c3OC(C)C)cc2)cc1  MIC (ATCC29212): 0.5 µg/mL
Cc1ccc(C)n1-c1ccc(C(=O)NNC=O)cc1  MIC (broth dilution; ATCC14506; 18 h): 31.2 µg/mL
C=CCn1c(-c2ccc(OC)c(OC)c2)nc2ccccc21  MIC (broth dilution; ATCC29212): 64 µg/mL
C/C=C(\C)c1cc(O)c(C)c(OC(=O)c2c(C)c(Cl)c(O)c(Cl)c2O)c1  MIC (broth dilution; ATCC29212): 8 µg/mL
Cc1ccc2nc(-c3ccco3)n(Cc3ccccc3)c2c1  MIC (broth dilution; ATCC29212): 128 µg/mL
CC1(C)S[C@@H]2[C@H](NC(=O)[C@H](N)c3ccccc3)C(=O)N2[C@H]1C(=O)O  MIC (broth dilution; ATCC29212): 1 µg/mL
Cc1ccc(C)n1-c1ccc(-c2nnc(-c3cccc([N+](=O)[O-])c3)[nH]2)cc1  MIC (broth dilution; ATCC14506; 18 h): 31.2 µg/mL
Cc1ccc2nc(-c3cccc(O)c3)[nH]c2c1  MIC (broth dilution; ATCC29212): 64 µg/mL
CNC(=O)c1cc(Oc2ccc(NC(=O)Nc3ccc(Cl)c(C(F)(F)F)c3)cc2)ccn1  MIC: > 100 µM
Cc1ccc(C)n1-c1ccc(-c2nnc(-c3ccc(O)cc3)[nH]2)cc1  MIC (broth dilution; ATCC14506; 18 h): 31.2 µg/mL
CCn1cc(C(=O)O)c(=O)c2cc(F)c(N3CCNCC3)cc21  MIC (broth dilution; NCTC12697): 4 µM
Cc1ccc2nc(-c3ccc(F)cc3)[nH]c2c1  MIC (broth dilution; ATCC29212): 64 µg/mL
C/C=C(\C)c1cc(OC(=O)c2c(C)c(Cl)c(O)c(Cl)c2O)c(C)c(O)c1C(=O)O  MIC (broth dilution; ATCC29212): > 64 µg/mL
COc1cccc(-c2nc3ccccc3n2Cc2ccccc2)c1  MIC (broth dilution; ATCC29212): 64 µg/mL
Cc1cc(=O)[nH]n1C(=O)c1ccc(-n2c(C)ccc2C)cc1  MIC (broth dilution; ATCC14506; 18 h): 125 µg/mL
CC(C)Oc1c(NC(=O)c2ccc(NC(=O)[C@H](CC(N)=O)NC(=O)c3ccc(NC(=O)c4ccc(C#N)s4)cc3)cc2)ccc(C(=O)Nc2ccc(C(=O)O)cc2)c1O  MIC (ATCC29212): 0.25 µg/mL
Cc1ccc2nc(-c3ccc(Cl)cc3)n(Cc3ccccc3)c2c1  MIC (broth dilution; ATCC29212): 16 µg/mL
Cc1ccc(C)n1-c1ccc(-c2nnc(-c3ccc(Br)cc3)[nH]2)cc1  MIC (broth dilution; ATCC14506; 18 h): 8 µg/mL
